# Data: ChEMBL document CHEMBL1667760, “Synthesis and biological evaluation of 3,5-diaryl isoxazoline/isoxazole linked 2,3-dihydroquinazolinone hybrids as anticancer agents” (2011)
# Calls of active or inactive are those of the source. The rule behind the calls is not given here.
# Columns and labels:
# CCRF-CEM = assay: Cytotoxicity against human CCRF-CEM cells after 48 hrs by sulforhodamine B assay; type: functional
# Method in brief: (§1)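 Run by the NCI 60-cell-line screen. A one-dose pre-test was done first, followed by the main test over a 5-log dose range (10^-4 to 10^-8 M). Results are reported as log molar GI50 (50% net growth inhibition), TGI (total growth inhibition) and LC50 (50% net cell death), with mean-graph midpoints across all lines.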
# K562 = assay: Cytotoxicity against human K562 cells after 48 hrs by sulforhodamine B assay; type: functional; conditions: K562, 48 h; method in brief: as §1
# MOLT-4 = assay: Cytotoxicity against human MOLT4 cells after 48 hrs by sulforhodamine B assay; type: functional; conditions: MOLT-4, 48 h; method in brief: as §1
# SR = assay: Cytotoxicity against human SR cells after 48 hrs by sulforhodamine B assay; type: functional
# Method in brief: (§2)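 NCI 60-cell-line panel screen of human tumor lines: a one-dose pre-test, then the main test over a 5-log range (10^-4–10^-8 M). GI50, TGI and LC50 are reported as log molar concentrations for 50% net growth inhibition, total growth inhibition and 50% net cell death. Mean graph midpoints are also calculated.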
# A549 = assay: Cytotoxicity against human A549 cells after 48 hrs by sulforhodamine B assay; type: functional; conditions: A549, 48 h
# Method in brief: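 Cells were grown in RPMI 1640 with 10% FBS and 2 mM L-glutamine, plated at densities set by doubling time, and pre-incubated 24 h at 37 °C, 5% CO2. Drugs were tested at 0.1, 1, 10 and 100 µM in triplicate wells for 48 h continuous exposure. Cells were fixed with 10% TCA (final) and stained with 0.4% SRB. A540 was read against a 690 nm reference, and percent growth was calculated relative to control. Experiments were repeated three times.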
# HOP-92 = assay: Cytotoxicity against human HOP92 cells after 48 hrs by sulforhodamine B assay; type: functional; conditions: HOP-92, 48 h; method in brief: as §1
# NCI-H226 = assay: Cytotoxicity against human NCI-H226 cells after 48 hrs by sulforhodamine B assay; type: functional; conditions: NCI-H226, 48 h; method in brief: as §1
# NCI-H322M = assay: Cytotoxicity against human NCI-H322M cells after 48 hrs by sulforhodamine B assay; type: functional; method in brief: as §1
# COLO 205 = assay: Cytotoxicity against human COLO205 cells after 48 hrs by sulforhodamine B assay; type: functional; conditions: COLO 205, 48 h; method in brief: as §1
# HCT-15 = assay: Cytotoxicity against human HCT15 cells after 48 hrs by sulforhodamine B assay; type: functional; conditions: HCT-15, 48 h; method in brief: as §1
# SW-620 = assay: Cytotoxicity against human SW620 cells after 48 hrs by sulforhodamine B assay; type: functional; conditions: SW-620, 48 h; method in brief: as §2
# SF-268 = assay: Cytotoxicity against human SF268 cells after 48 hrs by sulforhodamine B assay; type: functional; conditions: SF-268, 48 h; method in brief: as §1
# SF-295 = assay: Cytotoxicity against human SF295 cells after 48 hrs by sulforhodamine B assay; type: functional; conditions: SF-295, 48 h; method in brief: as §1
# U-251 = assay: Cytotoxicity against human U251 cells after 48 hrs by sulforhodamine B assay; type: functional; conditions: U-251, 48 h; method in brief: as §2
# Malme-3M = assay: Cytotoxicity against human MALME-3M cells after 48 hrs by sulforhodamine B assay; type: functional
# Method in brief: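 Run by the NCI 60 human tumour cell line screen. A one-dose pre-test across sixty lines came first. The main test then used a 5-log dose range (10^-4–10^-8 M). Values derived per cell line were GI50 (log molar concentration for 50% net growth inhibition), TGI (total growth inhibition) and LC50 (50% net cell death).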
# M14 = assay: Cytotoxicity against human M14 cells after 48 hrs by sulforhodamine B assay; type: functional; conditions: M14, 48 h; method in brief: as §1
# OVCAR-3 = assay: Cytotoxicity against human OVCAR3 cells after 48 hrs by sulforhodamine B assay; type: functional; conditions: OVCAR-3, 48 h; method in brief: as §1
# 786-0 = assay: Cytotoxicity against human 786-0 cells after 48 hrs by sulforhodamine B assay; type: functional; conditions: 786-0, 48 h; method in brief: as §1
# A498 = assay: Cytotoxicity against human A498 cells after 48 hrs by sulforhodamine B assay; type: functional; conditions: A498, 48 h; method in brief: as §1
# SN12C = assay: Cytotoxicity against human SN12C cells after 48 hrs by sulforhodamine B assay; type: functional; method in brief: as §2
# MDA-MB-231 = assay: Cytotoxicity against human MDA-MB-231 cells after 48 hrs by sulforhodamine B assay; type: functional; conditions: MDA-MB-231, 48 h; method in brief: as §1
# BT-549 = assay: Cytotoxicity against human BT549 cells after 48 hrs by sulforhodamine B assay; type: functional; conditions: BT-549, 48 h; method in brief: as §1
# MCF7 [1] = assay: Cell cycle arrest in human MCF7 cells assessed as accumulation at G1 phase at 5 uM after 24 hrs using propidium iodide staining by flow cytometry relative to control; type: functional
# Method in brief: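 MCF-7 cells were seeded at 5×10^5 per 60 mm dish and grown 24 h. They were then exposed to 5 uM compound for a further 24 h, with untreated control cells alongside. Cells were trypsinised, fixed in ice-cold 70% ethanol (4 °C, 30 min), treated with 1 mg/ml RNase A (37 °C, 30 min) and stained with propidium iodide/citrate/Triton solution. DNA content was read by flow cytometry on 20,000 events.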
# MCF7 [2] = assay: Reduction of cyclin A expression in human MCF7 cells at 5 uM after 24 hrs by Western blotting; type: functional, cell-based
# Method in brief: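 MCF-7 cells, kept in DMEM with 10% fetal calf serum at 37 °C under 5% CO2, treated 24 h. Lysis in ice-cold RIPA with protease inhibitors; Bradford quantitation; 30 µg protein per lane on 12% SDS-PAGE, then PVDF. Primary antibodies (1:500) at 4 °C overnight; HRP secondary (1:2000); chemiluminescence detection; β-actin loading control.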
# [3] = read-out: pLC50 (the source's name) (converted)
smiles,measurement,setting,value
COc1cc(C2NC(=O)c3ccccc3N2)ccc1OCCCCCOc1c(OC)cc(C2=NOC(c3cc(OC)c(OC)c(OC)c3)C2)cc1OC (stereo unspecified),GI50,CCRF-CEM,0.631 µM
same,CC50,CCRF-CEM; [3],> 100 µM
same,TGI,CCRF-CEM; read-out: pTGI,> 100 µM
same,GI50,K562,0.501 µM
same,CC50,K562; [3],> 100 µM
same,TGI,K562; read-out: pTGI,> 100 µM
same,GI50,MOLT-4,0.479 µM
same,CC50,MOLT-4; [3],> 100 µM
same,TGI,MOLT-4; read-out: pTGI,> 100 µM
same,GI50,SR,0.955 µM
same,CC50,SR; [3],> 100 µM
same,TGI,SR; read-out: pTGI,> 100 µM
same,LC50,A549,> 100 µM
same,GI50,A549; read-out: pGI50 (converted),0.324 µM
same,TGI,A549; read-out: pTGI,> 100 µM
same,GI50,HOP-92,60.3 µM
same,CC50,HOP-92; [3],> 100 µM
same,TGI,HOP-92; read-out: pTGI,> 100 µM
same,GI50,NCI-H226,3.39 µM
same,CC50,NCI-H226; [3],> 100 µM
same,TGI,NCI-H226; read-out: pTGI,> 100 µM
same,GI50,NCI-H322M,> 100 µM
same,CC50,NCI-H322M; [3],> 100 µM
same,TGI,NCI-H322M; read-out: pTGI,> 100 µM
same,GI50,COLO 205,34.7 µM
same,CC50,COLO 205; [3],> 100 µM
same,TGI,COLO 205; read-out: pTGI,> 100 µM
same,GI50,HCT-15,0.708 µM
same,CC50,HCT-15; [3],> 100 µM
same,TGI,HCT-15; read-out: pTGI,> 100 µM
same,GI50,SW-620,10.2 µM
same,CC50,SW-620; [3],> 100 µM
same,TGI,SW-620; read-out: pTGI,> 100 µM
same,GI50,SF-268,21.4 µM
same,CC50,SF-268; [3],> 100 µM
same,TGI,SF-268; read-out: pTGI,> 100 µM
same,GI50,SF-295,0.398 µM
same,CC50,SF-295; [3],> 100 µM
same,TGI,SF-295; read-out: pTGI,> 100 µM
same,GI50,U-251,15.1 µM
same,CC50,U-251; [3],> 100 µM
same,TGI,U-251; read-out: pTGI,> 100 µM
same,CC50,Malme-3M; [3],> 100 µM
same,TGI,Malme-3M; read-out: pTGI,> 100 µM
same,GI50,M14,20.9 µM
same,CC50,M14; [3],> 100 µM
same,TGI,M14; read-out: pTGI,> 100 µM
same,GI50,OVCAR-3,12.9 µM
same,CC50,OVCAR-3; [3],> 100 µM
same,TGI,OVCAR-3; read-out: pTGI (converted),63.1 µM
same,GI50,786-0,23.4 µM
same,CC50,786-0; [3],> 100 µM
same,TGI,786-0; read-out: pTGI (converted),61.7 µM
same,GI50,A498,19.5 µM
same,CC50,A498; [3],> 100 µM
same,TGI,A498; read-out: pTGI,> 100 µM
same,GI50,SN12C,25.1 µM
same,CC50,SN12C; [3],> 100 µM
same,TGI,SN12C; read-out: pTGI,> 100 µM
same,GI50,MDA-MB-231,14.8 µM
same,CC50,MDA-MB-231; [3],> 100 µM
same,TGI,MDA-MB-231; read-out: pTGI,> 100 µM
same,CC50,BT-549; [3],> 100 µM
same,TGI,BT-549; read-out: pTGI,> 100 µM
same,Activity,MCF7 [1],32.15%
same,Activity,MCF7 [2],Active
